Reference: ChEMBL document CHEMBL5030521, “Design, Synthesis, and Characterization of Novel sn-1 Heterocyclic DAG-Lactones as PKC Activators” (J Med Chem, 2021)
Activity calls are given as the source filed them.

Tests used:
[1] = biological target: T1, Protein kinase C epsilon type (Homo sapiens) (UniProt Q02156); test: Activation of GFP-fused PKCepsilon in HeLa cells assessed as translocation of PKCepsilon from cytosol to membrane measured after 30 mins by DAPI staining based fluorescence microscopy; assay type: subcellular
T1 sequence (whole entry): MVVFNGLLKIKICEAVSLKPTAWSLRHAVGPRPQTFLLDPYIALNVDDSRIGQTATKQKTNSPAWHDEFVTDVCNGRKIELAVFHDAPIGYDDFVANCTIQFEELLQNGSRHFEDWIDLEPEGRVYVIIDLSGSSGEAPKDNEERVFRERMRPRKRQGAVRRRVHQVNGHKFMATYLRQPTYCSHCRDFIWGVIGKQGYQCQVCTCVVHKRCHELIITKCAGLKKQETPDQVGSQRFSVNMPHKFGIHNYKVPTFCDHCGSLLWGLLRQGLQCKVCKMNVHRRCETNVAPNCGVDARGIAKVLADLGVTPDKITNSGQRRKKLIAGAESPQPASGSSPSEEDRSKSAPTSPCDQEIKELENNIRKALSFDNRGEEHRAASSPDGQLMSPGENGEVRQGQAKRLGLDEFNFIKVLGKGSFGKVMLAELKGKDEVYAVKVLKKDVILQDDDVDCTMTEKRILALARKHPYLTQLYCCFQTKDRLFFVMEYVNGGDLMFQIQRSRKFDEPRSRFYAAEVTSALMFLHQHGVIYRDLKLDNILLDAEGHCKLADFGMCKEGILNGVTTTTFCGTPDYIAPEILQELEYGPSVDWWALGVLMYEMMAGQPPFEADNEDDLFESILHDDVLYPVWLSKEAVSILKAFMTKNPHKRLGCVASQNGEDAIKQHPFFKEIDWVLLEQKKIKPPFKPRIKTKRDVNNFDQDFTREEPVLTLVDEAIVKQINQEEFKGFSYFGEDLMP
Summary of the method: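 HeLa cells transfected with pEGFP-N1-PKCε, plated on coverslips, serum-starved 24 h after 24 h, then treated 30 min; methanol-fixed, DAPI counterstained, imaged by fluorescence microscopy. Membrane/cytosol ratio from line intensity profiles across ~10–15 cells/group, operator blinded; mean ± SD; PMA 100 nM as control.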

[2] = biological target: T2, Protein kinase C alpha type (Homo sapiens, UniProt P17252); test: Displacement of [3H]-PDBu from recombinant human PKCalpha at 30 uM by scintillation counter method relative to control
Summary of the method: (§1)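 Competition of 2 nM [3H]PDBu by test ligand at a single fixed concentration (value in line); 50 mM Tris-HCl pH 7.4, 100 μg/mL porcine brain phosphatidylserine, 5 mg/mL bovine IgG, 0.003% Tx-100, 20 ng/tube enzyme; 0.1 mM Ca2+ for PKCα, 1 mM EGTA for PKCε. 5 min at 37 °C, PEG precipitation, bound and free counted separately; nonspecific with 10 μM cold PDBu; triplicates.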

[3] = biological target: T1, Protein kinase C epsilon type (Homo sapiens); test: Displacement of [3H]-PDBu from recombinant human PKCepsilon at 10 uM by scintillation counter method relative to control; summary of the method: as §1
[4] = biological target: T1, Protein kinase C epsilon type (Homo sapiens); test: Displacement of [3H]-PDBu from recombinant human PKCepsilon at 30 uM by scintillation counter method relative to control; summary of the method: as §1
[5] = biological target: T2, Protein kinase C alpha type; test: Displacement of [3H]-PDBu from recombinant human PKCalpha by scintillation counter method
Summary of the method: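 [3H]PDBu (2 nM) competition with increasing ligand in 50 mM Tris-HCl pH 7.4, 100 μg/mL porcine brain phosphatidylserine, 0.1 mM Ca2+ (PKCα), 5 mg/mL bovine IgG, 0.003% Triton X-100, 20 ng enzyme/tube; nonspecific with 10 μM PDBu. 37 °C 5 min, PEG precipitation, bound and free counted by scintillation. Triplicates; Ki from ID50; three experiments, mean ± SEM.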

A549 [6] = test: Induction of ruffle formation in human A549 cells at 1 microM incubated for 30 mins using phalloidin-rhodamine staining based microscopic analysis; assay type: functional, cell-based
Summary of the method: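 Serum-starved (24 h) A549 cells at low confluence on coverslips treated 30 min at 1 μM; fixed in 4% formaldehyde, F-actin stained with phalloidin-rhodamine, DAPI nuclei. Five random fields scored; ruffle area per cell by intensity thresholding.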

A549 [7] = test: Induction of ruffle formation in human A549 cells transfected with PKCepsilon siRNA at 1 microM incubated for 30 mins using phalloidin-rhodamine staining based microscopic analysis; assay type: functional, cell-based
Summary of the method: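 A549 cells transfected with PKCε siRNA duplexes (two sequences) or nontarget control; 48 h later treated 1 μM for 30 min, formaldehyde-fixed, phalloidin-rhodamine stained; ruffle area/cell by intensity thresholding. Knockdown checked by Q-PCR mRNA and Western blot.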

[8] = biological target: T3, Protein kinase C epsilon type (Homo sapiens, UniProt Q02156); test: Displacement of [3H]-PDBu from recombinant human PKCepsilon by scintillation counter method
T3 sequence (Q02156 whole entry): T1 sequence (whole entry)
Summary of the method: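 PKCε with 2 nM [3H]PDBu plus increasing competitor concentrations, in 50 mM Tris-HCl pH 7.4, 100 μg/mL phosphatidylserine, 1 mM EGTA, 5 mg/mL bovine IgG, 0.003% Tx-100, 20 ng/tube enzyme; 37 °C 5 min, then PEG precipitation and counting of pellet and supernatant. Nonspecific binding from 10 μM unlabeled PDBu. Ki derived from competition-curve ID50; mean ± SEM of three experiments, triplicate points.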

[9] = biological target: T2, Protein kinase C alpha type; test: Activation of GFP-fused PKCalpha in HeLa cells assessed as […] from cytosol to membrane measured after 30 mins by DAPI staining based fluorescence microscopy; assay type: subcellular; details: filed as activator
Summary of the method: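 HeLa cells (5 × 10^4) transfected with pEGFP-N1-PKCα or -PKCε, plated on coverslips; after 24 h serum-starved 24 h, then treated 30 min. Methanol-fixed, DAPI-counterstained, imaged by fluorescence microscopy. Line scans across cytoplasm (~10–15 cells/group) give membrane/cytosol fluorescence ratio; operator blinded; mean ± SD.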

Q: `CC(C)=C1CC(CO)(Cn2cc(-c3ccc(C)cc3)nn2)OC1=O` (centres undefined) was tested. Which Activity [1] did it give?
A: inactive

Q: What about the inhibition [2] of the same molecule?
A: 11.7%

Q: For `Cc1ccc(-c2cn(CC3(CO)C/C(=C\CC(CC(C)C)CC(C)C)C(=O)O3)nn2)cc1` (centres undefined), which inhibition [3] is on record?
A: 17%

Q: What about the Activity [1] of the same molecule?
A: inactive

Q: What does the source list for `CC(C)CC(C/C=C1\CC(CO)(Cn2nnc(-c3ccccc3)n2)OC1=O)CC(C)C` (centres undefined)?
A: inhibition [4]: 69.2%; inhibition [2]: 37.5%

Q: How did the Activity [1] turn out when `CC(C)=C1CC(CO)(Cn2nnc(-c3ccccc3)n2)OC1=O` (centres undefined) was run?
A: inactive

Q: And the inhibition [2]?
A: 23.5%

Q: Which results are given for `CC(C)CC(C/C=C1\CC(CO)(COC(=O)C(C)(C)C)OC1=O)CC(C)C` (centres undefined)?
A: Ki [5]: 23.6 nM; fold change (FC) ([1]; filed as activator): 43; Activity (A549 [6]): Active; Activity (A549 [7]): inactive; Ki [8]: 1.89 nM

Q: With `Cc1cc(OCC2(CO)C/C(=C\CC(CC(C)C)CC(C)C)C(=O)O2)no1` (centres undefined) as the molecule, how does the Ki [5] read?
A: 79.3 nM

Q: And the Activity (A549 [7])?
A: inactive

Q: What about the Ki [8] of the same molecule?
A: 33.6 nM

Q: For `CC(C)=C1CC(CO)(COc2cc(C)on2)OC1=O` (centres undefined), which inhibition [2] is on record?
A: 31.3%

Q: For `CCCCCCCCCCCCCC(=O)O[C@@H]1[C@@H](C)[C@@]2(O)[C@@H](C=C(CO)C[C@]3(O)C(=O)C(C)=C[C@@H]23)[C@@H]2C(C)(C)[C@]12OC(C)=O`, which Activity [9] is on record?
A: Active

Q: What about the Activity [1] of the same molecule?
A: inactive
